In ChEMBL document CHEMBL4145683, “Total Synthesis and Structure-Activity Relationships Study of Odilorhabdins, a New Class of Peptides Showing Potent Antibacterial Activity” (J Med Chem, 2018):
Values after ≈ are worked out from the molar mass of the structure shown. Non-standard residues stand in square brackets, D forms with d. Residues, ends and D or L forms follow the SMILES beside them. *: point of attachment. Dab(3S-OH) = NC[C@H](O)[C@H](N)C(=O)O; ΔZArg = N=C(N)NCC/C=C(\N)C(=O)O; dOrn = NCCC[C@@H](N)C(=O)O; Abu = CC[C@H](N)C(=O)O; NH(CH2)4NH2 = NCCCCN*

Assays:
Klebsiella pneumoniae [1] = test: Antimicrobial activity against Klebsiella pneumoniae ATCC 43816 by broth microdilution method; assay type: functional
How it was run: (§1)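 Broth microdilution MIC per CLSI M07-A10, with inoculum prepared by direct colony suspension. Reference strains were from ATCC and NCTC.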

Escherichia coli [2] = test: Antimicrobial activity against Escherichia coli ATCC BAA-2452 by broth microdilution method; assay type: functional; how it was run: as §1
Klebsiella pneumoniae [3] = test: Antimicrobial activity against Klebsiella pneumoniae ATCC BAA-1905 by broth microdilution method; assay type: functional; how it was run: as §1
Klebsiella pneumoniae [4] = test: Antimicrobial activity against Klebsiella pneumoniae ATCC BAA-2146 by broth microdilution method; assay type: functional; how it was run: as §1
Klebsiella pneumoniae [5] = test: Antimicrobial activity against Klebsiella pneumoniae NCTC 13438 by broth microdilution method; assay type: functional; how it was run: as §1
Escherichia coli [6] = test: Antimicrobial activity against Escherichia coli ATCC BAA-2340 by broth microdilution method; assay type: functional; how it was run: as §1
Escherichia coli [7] = test: microbe, parasite or virus in culture; details: ATCC 25922
Klebsiella pneumoniae [8] = test: Antimicrobial activity against Klebsiella pneumoniae ATCC BAA-2473 by broth microdilution method; assay type: functional; how it was run: as §1
Escherichia coli [9] = test: Antimicrobial activity against Escherichia coli ATCC BAA-2469 by broth microdilution method; assay type: functional; how it was run: as §1
Klebsiella pneumoniae [10] = test: Antimicrobial activity against Klebsiella pneumoniae ATCC BAA-1904 by broth microdilution method; assay type: functional; how it was run: as §1
Enterobacter cloacae = test: Antimicrobial activity against Enterobacter cloacae ATCC BAA-2468 by broth microdilution method; assay type: functional
Klebsiella pneumoniae [11] = test: Antimicrobial activity against Klebsiella pneumoniae ATCC 13883 by broth microdilution method; assay type: functional; how it was run: as §1
Klebsiella pneumoniae [12] = test: Antimicrobial activity against Klebsiella pneumoniae ATCC BAA-2472 by broth microdilution method; assay type: functional; how it was run: as §1
Klebsiella pneumoniae [13] = test: Antimicrobial activity against Klebsiella pneumoniae NCTC 13442 by broth microdilution method; assay type: functional
How it was run: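 CLSI broth microdilution with direct colony suspension inoculum, per CLSI M07-A10. Reference strain taken from the NCTC collection.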

Klebsiella pneumoniae [14] = test: Antimicrobial activity against Klebsiella pneumoniae NCTC 13439 by broth microdilution method; assay type: functional; how it was run: as §1
Klebsiella pneumoniae [15] = test: Antimicrobial activity against Klebsiella pneumoniae NCTC 13443 by broth microdilution method; assay type: functional; how it was run: as §1
Escherichia coli [16] = test: Inhibition of bacterial protein synthesis in cell-free Escherichia coli incubated for 1 hr and measured for every 20 mins by bacterial cell-free transcription-translation assay; assay type: functional; details: Escherichia coli
How it was run: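 E. coli cell-free coupled transcription-translation used a GFP gene in pEXP5-CT as template, started with 1 μg plasmid in 50 μL reactions. Feed buffer was added at 30 min, with incubation at 30 °C. Fluorescence (ex 475/em 520 nm) was read every 20 min. IC50 was taken at 1 h after feed addition from a four-parameter log(inhibitor)–response fit. Duplicates.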

[17] = Inhibition of mammalian protein synthesis in rabbit reticulocyte lysate system incubated for 1 hr by mammalian cell-free transcription-translation assay; set-up: species or system Oryctolagus cuniculus
[18] = test system: mammalian protein synthesis; test: Selectivity index, ratio of IC50 for inhibition of mammalian protein synthesis in rabbit reticulocyte lysate system incubated for 1 hr by mammalian cell-free transcription-translation assay to IC50 for Inhibition of bacterial protein synthesis in cell-free Escherichia coli; assay type: toxicity
[19] = Klebsiella pneumoniae, ATCC 43816, read-out: MIC

SMILES	MIC (Klebsiella pneumoniae [1]; [19]) [µg/mL]	MIC (Escherichia coli [7]) [µg/mL]	IC50 (Escherichia coli [16]) [nM]	MIC (Klebsiella pneumoniae [1]) [µg/mL]	IC50 [17] [nM]	MIC (Escherichia coli [2]) [µg/mL]	MIC (Klebsiella pneumoniae [3]) [µg/mL]	MIC (Klebsiella pneumoniae [4]) [µg/mL]	MIC (Klebsiella pneumoniae [5]) [µg/mL]	MIC (Escherichia coli [6]) [µg/mL]	MIC (Klebsiella pneumoniae [8]) [µg/mL]	MIC (Escherichia coli [9]) [µg/mL]	MIC (Klebsiella pneumoniae [10]) [µg/mL]	MIC (Enterobacter cloacae) [µg/mL]	MIC (Klebsiella pneumoniae [11]) [µg/mL]	MIC (Klebsiella pneumoniae [12]) [µg/mL]	MIC (Klebsiella pneumoniae [13]) [µg/mL]	MIC (Klebsiella pneumoniae [14]) [µg/mL]	MIC (Klebsiella pneumoniae [15]) [µg/mL]	selectivity ratio at 1 h [18]
CO/N=C(\C(=O)N[C@@H]1C(=O)N2C(C(=O)O)=C(CSc3nc(=O)c(O)nn3C)CS[C@H]12)c1csc(N)n1 [CEFTRIAXONE]	≤ 0.125	< 0.25				> 64	> 64	> 64	> 64	> 64	> 64	> 64	> 64	> 64	< 0.25	> 64	8 (≈ 14.4 µM)	> 64	> 64	
N=C(N)NCC/C=C(\NC(=O)[C@H](CCCCN)NC(=O)[C@H](Cc1cnc[nH]1)NC(=O)[C@@H]1CCCN1C(=O)[C@@H](CCCN)NC(=O)CNC(=O)[C@@H](NC(=O)[C@@H](NC(=O)[C@@H](N)CCCCN)[C@@H](O)CN)[C@@H](O)CN)C(=O)N[C@@H](CCCCN)C(=O)O (H-K[Dab(3S-OH)][Dab(3S-OH)]G[dOrn]PHK[ΔZArg]K-OH)	4 (≈ 3.35 µM)	16 (≈ 13.4 µM)	360																	
N=C(N)NCC/C=C(\NC(=O)[C@H](CCCCN)NC(=O)[C@H](Cc1cnc[nH]1)NC(=O)[C@@H]1CCCN1C(=O)[C@@H](CCCN)NC(=O)CNC(=O)[C@@H](NC(=O)[C@@H](NC(=O)[C@@H](N)CCCCN)[C@@H](O)CN)[C@@H](O)CN)C(=O)N[C@@H](CCCCN)C(=O)NCCCCN	4 (≈ 3.16 µM)	8 (≈ 6.33 µM)	630	4 (≈ 3.16 µM)	10300	8 (≈ 6.33 µM)	4 (≈ 3.16 µM)	2 (≈ 1.58 µM)	4 (≈ 3.16 µM)	8 (≈ 6.33 µM)	4 (≈ 3.16 µM)	4 (≈ 3.16 µM)	2 (≈ 1.58 µM)	4 (≈ 3.16 µM)	4 (≈ 3.16 µM)	4 (≈ 3.16 µM)	8 (≈ 6.33 µM)	2 (≈ 1.58 µM)	4 (≈ 3.16 µM)	16
N=C(N)NCC/C=C(\NC(=O)[C@H](CCCCN)NC(=O)[C@H](Cc1cnc[nH]1)NC(=O)[C@@H]1CCCN1C(=O)[C@@H](CCCN)NC(=O)CNC(=O)CNC(=O)[C@@H](NC(=O)[C@@H](N)CCCCN)[C@@H](O)CN)C(=O)N[C@@H](CCCCN)C(=O)NCCCCN (H-K[Dab(3S-OH)]GG[dOrn]PHK[ΔZArg]K-{NH(CH2)4NH2})	8 (≈ 6.64 µM)	8 (≈ 6.64 µM)	1060																	

Second part, led by results:

MIC (Klebsiella pneumoniae [1]; [19]) [µg/mL]	MIC (Escherichia coli [7]) [µg/mL]	IC50 (Escherichia coli [16]) [nM]	MIC (Klebsiella pneumoniae [1]) [µg/mL]	IC50 [17] [nM]	SMILES	MIC (Escherichia coli [2]) [µg/mL]	MIC (Klebsiella pneumoniae [3]) [µg/mL]	MIC (Klebsiella pneumoniae [4]) [µg/mL]	MIC (Klebsiella pneumoniae [5]) [µg/mL]	MIC (Escherichia coli [6]) [µg/mL]	MIC (Klebsiella pneumoniae [8]) [µg/mL]	MIC (Escherichia coli [9]) [µg/mL]	MIC (Klebsiella pneumoniae [10]) [µg/mL]	MIC (Enterobacter cloacae) [µg/mL]	MIC (Klebsiella pneumoniae [11]) [µg/mL]	MIC (Klebsiella pneumoniae [12]) [µg/mL]	MIC (Klebsiella pneumoniae [13]) [µg/mL]	MIC (Klebsiella pneumoniae [14]) [µg/mL]	MIC (Klebsiella pneumoniae [15]) [µg/mL]	selectivity ratio at 1 h [18]
4 (≈ 3.24 µM)	4 (≈ 3.24 µM)	730			CC[C@H](NC(=O)[C@@H](NC(=O)[C@@H](N)CCCCN)[C@@H](O)CN)C(=O)NCC(=O)N[C@H](CCCN)C(=O)N1CCC[C@H]1C(=O)N[C@@H](Cc1cnc[nH]1)C(=O)N[C@@H](CCCCN)C(=O)N/C(=C\CCNC(=N)N)C(=O)N[C@@H](CCCCN)C(=O)NCCCCN (H-K[Dab(3S-OH)][Abu]G[dOrn]PHK[ΔZArg]K-{NH(CH2)4NH2})															
> 64	> 64	> 40000			N=C(N)NCC/C=C(\NC(=O)[C@H](CCCCN)NC(=O)[C@H](Cc1cnc[nH]1)NC(=O)[C@@H]1CCCN1C(=O)[C@@H](CCCN)NC(=O)CNC(=O)[C@@H](N)[C@@H](O)CN)C(=O)N[C@@H](CCCCN)C(=O)NCCCCN															
